# Assay results published in PubChem BioAssay.
# A number with no mark means an inactive call. Records with an inconclusive call do not appear. Activity calls are given as the source filed them.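 How the source made its calls, unless noted: active means growth inhibition above 25% in both replicates, a cutoff set 3 SD above the mean; inconclusive means above 25% in only one replicate; inactive means the rest.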
# Assays:
# [1] = S. cerevisiae growth inhibition in permissive medium (OD615), pilot counter-assay for S. cerevisiae lifespan shortening project, permissive growth control (AID 705); settings: OD615, 24 h, at 10 µM, hits give high values
# How it was run: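 Timing: 24 h exposure, 30 °C / Material: Saccharomyces cerevisiae strain carrying genetically modified DeaD replicative-lifespan system / Signal: OD at 615 nm / Compound: 10 µM single dose, 0.25% DMSO / Medium: SC raffinose/galactose permissive medium / Evaluation: reduction in yeast growth (OD615)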
# [2] = S. cerevisiae growth inhibition in restrictive medium, OD615, pilot screen, restrictive growth control, yeast lifespan reduction project (AID 706;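 active means growth inhibition above a set limit, 3 SD over mean compound inhibition, in both replicates, cut at about 43% in these data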;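 further: modified DeaD lifespan yeast strain shifted to restrictive glucose medium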); settings: OD615, 48 h, at 10 µM, hits give high values
# How it was run: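 System: Engineered S. cerevisiae DeaD strain | Detection: OD615 | Buffer or medium: CSMM-D glucose medium | Doses: 10 µM compound, 0.25% DMSO | Timing: 4 h pre-growth plus 48 h compound exposure, 30 °C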
# [3] = doxorubicin toxicity protection in MRP-1 cells – H69AR cells, CellTiter-Glo, duplicate, MRP-1 activator project, pilot screen (AID 807;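 active means viability increase at or above a cutoff of the median across tested compounds plus 3 SD, cut at about 8.5% in these data, passing the limit was not always enough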;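 further: compound pretreatment 18-22 h then 72 h combined with doxorubicin; 0% = doxorubicin alone and 100% = vehicle without doxorubicin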); settings: H69AR viability with doxorubicin, CellTiter-Glo luminescence; at 10 µM; hits give high values
# [4] = viability of HCT116 without oncogenic beta-catenin – human colon tumor cells, pilot screen (AID 823;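 active means cell viability at or below a set limit in both duplicate runs, the limit being the all-compound median minus 4 SD, cut at about 23% in these data, passing the limit was not always enough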;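 further: 0% = wells killed by 20 µM Hyamine and 100% = untreated DMSO cell wells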); settings: HCT116 beta-catenin knockout viability, CellTiter-Glo, 60 h; at 10 µM; hits give low values
# [5] = viability of PTEN-null HCT116 cells – cell-based, HCT116 clonal line, CellTiter-Glo, pilot screen (AID 824;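 active means viability at or below 27.92% in each of two runs, the all-compound median minus 4 SD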;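 further: 0% = 20 µM Hyamine control and 100% = vehicle cell control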); settings: HCT116 PTEN-deleted viability, 60 h, at 10 µM, hits give low values
# [6] = RAM pathway blockade in budding yeast – dse1pr::URA3 reporter, 5-FOA selection, pilot screen (AID 869;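 active means inhibition over a set limit, the all-compound mean plus 3 SD, in both replicate runs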;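 further: 0% = DMSO wells with no growth and 100% = 10 µM 1-NA-PP1 with full growth; RAM network block rescues cells from 5-FOA so hits raise OD615 growth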); settings: S. cerevisiae dse1pr::URA3 5-FOA growth, OD615, 2 d; at 10 µM; hits give high values; strain carries analog-sensitive mutant Cbk1 kinase
# [7] = RAM signaling pathway blockade in yeast – S. cerevisiae, Pdr1DBD-CYC8 efflux-inhibited sensitized strain, primary screen (AID 1298;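 active means RAM network inhibition above 8.4% in each of two replicates, 3 SD over the compound average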;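 further: 0% = DMSO untreated cells without growth and 100% = 10 µM 1-NA-PP1 full growth; higher means more yeast growth rescued from 5-FOA killing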); settings: S. cerevisiae cbk1-as DSE1-URA3 strain, 5-FOA growth OD615, 2 d; at 50 µM; hits give high values
Compound,growth inhibition [1],growth inhibition [2],viability increase [3],viability [4],viability [5],inhibition [6],RAM network inhibition [7]
COc1cc(OC)nc(NC(=O)C(C)C)n1,-1.12%,6.71%,-0.57%,104%,97.3%,1.01%,4.06%
COC1=CC(=O)OC12CCCCC2,3.99%,-2.73%,-0.88%,94.7%,95.8%,1.27%,2.11%
CCN(CC)CCCNc1nc2ccccc2[nH]1,-4%,-5.4%,-0.63%,99%,98.3%,0.52%,4.31%
CCN(CC)c1ccc(C=Nc2ccc(C#N)cc2)c(O)c1,-18.8%,-19.5%,-0.93%,99.4%,96.3%,1.43%,5.13%
O=S(=O)(c1cccc2cccnc12)N1CCN(Cc2ccc3c(c2)OCO3)CC1,-7.45%,-17.5%,-0.35%,84.3%,92.2%,1.28%,0.52%
Cc1cccc(NC(=O)Nc2ccc(C#N)cc2)n1,-15.2%,-6.73%,-5.92%,18.1% (active),17.4% (active),-0.505%,3.51%
CCOc1ccccc1NC(=O)CSc1nc2c(c(=O)n1C)SC(C)C2 (stereo not given),-8.29%,-4.14%,-2.89%,92.3%,89.1%,2%,4.44%
Cc1c(C)n(CC(O)CN2CCCCCC2)c2ccccc12 (stereo not given),-14.9%,-19.6%,-4.25%,79.6%,81%,2.44%,1.09%
CCc1ccc2[nH]cc(C(=O)OCCOC)c(=O)c2c1,-19.9%,0.075%,-1.15%,88%,87.5%,1.91%,1.6%
CC1Cn2c(COc3ccccc3)nnc2S1 (stereo not given),-8.31%,6.73%,-0.25%,102%,94.1%,0.645%,4%
O=C(NCCC1=CCCCC1)C1CCN(c2nnc(-n3cccc3)s2)CC1,3.32%,4.32%,-0.38%,85.2%,82.2%,2.42%,1.13%
c1ccc(-c2ccc(-c3nc(-c4ccncc4)no3)cc2)cc1,14.4%,14.4%,2.99%,66.4%,82.5%,1.32%,2.1%
CS(=O)(=O)N(CC(=O)NCc1ccco1)c1ccc(Cl)c(C(F)(F)F)c1,-19%,-22.3%,-3.58%,92.8%,88.2%,0.705%,7.07%
COc1ccc(N2CCN(C(=O)C(Cc3ccccc3)n3cccc3)CC2)cc1 (stereo not given),-14.4%,-6.94%,-2.94%,84.9%,82.6%,1.7%,6.88%
O=C1C2C3c4ccccc4C(c4ccccc43)C2C(=O)N1Cc1ccco1 (stereo not given),-2.21%,5.63%,-3.21%,97%,93.4%,0%,4.51%
